Where “and” joins values, the source holds several entries; their conditions need not be identical. Equal entries are not always repeated. Where two headings read alike, the source gives them in different places.
Assays:
[1] = system: patients with CD; details: cited from earlier work
[2] = system: subjects with moderate‐to‐severe active Crohn's disease; experiment: Regression; format: in vivo, human; details: Cave as exposure metric; week 12/16
Summary of the method: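 SES-CD came from centrally read ileocolonoscopy at screening and at a randomly assigned week 12 or 16, with the two weeks pooled. End points were endoscopic response 25% and 50% and endoscopic remission, with nonresponder imputation. Regression Emax models related them to individual steady-state Cave over the dosing interval. The study used placebo and 3–24 mg b.i.d. or 24 mg q.d. IR oral dosing.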

[3] = format: in vivo, human; details: healthy subjects, ER formulation study
Summary of the method: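 ER absorption parameters were estimated from phase I data in healthy volunteers given the extended-release formulation. They were then incorporated into the exposure–response models to simulate ER q.d. regimens.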

[4] = format: in vivo, human; details: for Cmax: human, plasma, oral
Summary of the method: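 Patients with Crohn's disease took oral IR tablets at 3, 6, 12 or 24 mg b.i.d. or 24 mg q.d. for a 16-week induction. Sparse plasma samples were taken at weeks 2, 4, 8, 12 and 16, with time from last dose recorded, and assayed by validated LC-MS. Steady-state Cmax and Cmin came from empirical Bayesian individual estimates. Cave = Dose/(CL/F × dosing interval). Values are median (5th–95th percentiles).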

[5] = Population pharmacokinetic analysis of upadacitinib IR formulation; format: in vivo, human
Summary of the method: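 A population PK model previously built for healthy subjects and RA patients was the starting model. It was fitted to sparse CELEST plasma concentrations: weeks 2–16, validated LC-MS, sampling time relative to last dose recorded. Covariate effects were judged by differences in Cave between covariate groups. Dose was tested as a covariate on model parameters to assess dose proportionality.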

[6] = cited from earlier work
[7] = 3 mg b.i.d. IR, steady-state, CD patients, CELEST
[8] = 6 mg b.i.d. IR, steady-state, CD patients, CELEST
[9] = 12 mg b.i.d. IR, steady-state, CD patients, CELEST
[10] = 24 mg b.i.d. IR, steady-state, CD patients, CELEST
[11] = 24 mg q.d. IR, steady-state, CD patients, CELEST

O=C(Nc1nc2cccc(-c3ccc(CN4CCS(=O)(=O)CC4)cc3)n2n1)C1CC1 [Filgotinib]
efficacy in CD [1]: has shown efficacy

CC[C@@H]1CN(C(=O)NCC(F)(F)F)C[C@@H]1c1cnc2cnc3[nH]ccc3n12 [Upadacitinib]
EC50 for endoscopic remission [2]: 0.027 µg/mL
EC50 for endoscopic response 50% [2]: 0.026 µg/mL
bioavailability of ER formulation relative to IR formulation [3]: 74%
Cave, median (5th to 95th percentiles) [4, 7]: 6.9 (4.6–14.1) ng/mL
Cmin, median (5th to 95th percentiles) [4, 7]: 1.2 (0.4–6.6) ng/mL
Cave, median (5th to 95th percentiles) [4, 8]: 14.9 (7.6–25.2) ng/mL
Cmin, median (5th to 95th percentiles) [4, 8]: 2.6 (0.2–7.5) ng/mL
Cave, median (5th to 95th percentiles) [4, 9]: 26.7 (8.5–49.6) ng/mL
Cmax, median (5th to 95th percentiles) [4, 9]: 80.7 (25.3–124) ng/mL
Cmin, median (5th to 95th percentiles) [4, 9]: 4.9 (0.2–25.2) ng/mL
Cave, median (5th to 95th percentiles) [4, 10]: 55.1 (29.8–91.8) ng/mL
Cmin, median (5th to 95th percentiles) [4, 10]: 7.8 (1.8–20.7) ng/mL
Cave, median (5th to 95th percentiles) [4, 11]: 25.1 (13.6–92.0) ng/mL
Cmin, median (5th to 95th percentiles) [4, 11]: 1.7 (0.3–34.2) ng/mL
Cmax ([4]; 3 mg): 21.8 ng/mL
Cmax ([4]; 6 mg): 40.2 ng/mL
Cmax ([4]; 24 mg): 161 ng/mL
dose proportionality of exposure ([5]; 3–24 mg b.i.d.): approximately dose‐proportional
higher Cave with renal impairment ([5]; creatinine clearance 50 mL/minute vs 110 mL/minute): 28%
CL/F in subjects with CD relative to healthy subjects ([5]; population PK): comparable
lower clearance in subjects with RA compared with non‐RA subjects ([5]; population PK): 22% and ~ 20%
higher Cave in women compared with men ([5]; population PK covariate): 18%
lower CL/F in women compared with men ([5]; population PK covariate): 15%
lower Vc/F in women compared with men ([5]; population PK covariate): 25%
difference in Cave among different covariate groups ([5]; renal impairment, sex, bodyweight covariates): < 30%
lower Cave in subjects with CD than in subjects with RA ([5]; same dose): ~ 20%
Intersubject variability in CL/F ([5]; subjects with CD): 41%
Intersubject variability in Vc/F ([5]; subjects with CD): 29%
dose proportionality of plasma exposures ([6]; 3–48 mg IR or 7.5–45 mg ER, ref 21,23 (data on file at AbbVie)): dose‐proportional
functional half‐life ([6]; IR formulation): 3 to 4 h
increase in bioavailability from the ER formulation after a high‐fat meal [6]: ~ 20%
relative bioavailability of ER formulation ([6]; more extensive dataset in subjects with RA): 76%
time to reach maximum plasma concentration ([6]; oral, IR formulation): 1 to 2 h
exposure of ER 15 mg and 30 mg q.d. vs IR 6 mg b.i.d. and 12 mg b.i.d. ([6]; phase I study, healthy subjects): equivalent Cave and similar Cmax and Cmin

C[C@@H]1CCN(C(=O)CC#N)C[C@@H]1N(C)c1ncnc2[nH]ccc12 [tofacitinib]
efficacy in patients with CD ([1]; two phase II studies): did not demonstrate efficacy

Reference: article PMC7027977 (Clinical Pharmacology and Therapeutics, 2019)
